In ChEMBL document CHEMBL1154972, “Novel pyrazolo-tetrahydropyridines as potent orexin receptor antagonists” (Bioorg Med Chem Lett, 2010):
pIC50: −log10 of the molar value. Calls of active or inactive are those of the source. No cut-off for these calls is given here.

Experiments:
[1] = biological target: T1, Orexin/Hypocretin receptor type 1 (Homo sapiens, UniProt O43613); test: Antagonist activity at human OX1 receptor expressed in CHO cells assessed as inhibition of calcium mobilization by FLIPR assay; type: functional, cell-based
T1 sequence (O43613 whole entry): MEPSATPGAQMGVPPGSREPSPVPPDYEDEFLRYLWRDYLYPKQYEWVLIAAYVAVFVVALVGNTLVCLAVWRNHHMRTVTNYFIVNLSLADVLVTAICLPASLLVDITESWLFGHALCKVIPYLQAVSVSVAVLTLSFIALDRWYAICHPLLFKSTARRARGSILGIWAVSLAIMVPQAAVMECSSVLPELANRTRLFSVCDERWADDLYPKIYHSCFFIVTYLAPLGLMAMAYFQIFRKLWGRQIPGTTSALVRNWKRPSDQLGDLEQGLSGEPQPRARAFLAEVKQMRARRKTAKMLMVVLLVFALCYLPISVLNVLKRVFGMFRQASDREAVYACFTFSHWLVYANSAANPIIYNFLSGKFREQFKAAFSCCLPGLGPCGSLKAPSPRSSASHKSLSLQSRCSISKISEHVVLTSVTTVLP
Summary of the method: (§1)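 CHO cells stably bearing human OX1 or OX2 receptor, plated and loaded at 37 °C, 5% CO2 with fluo-3 AM calcium dye, then washed. Test antagonists added at varying concentrations before orexin A challenge; intracellular Ca2+ rise followed as fluorescence change on FLIPR. IC50 taken as concentration giving 50% inhibition of agonist response.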

Orexin receptor type 2 = biological target: T2, Orexin receptor type 2 (Homo sapiens, UniProt O43614); test: Antagonist activity at human OX2 receptor expressed in CHO cells assessed as inhibition of calcium mobilization by FLIPR assay; type: functional, cell-based; summary of the method: as §1
T2 sequence (O43614 whole entry): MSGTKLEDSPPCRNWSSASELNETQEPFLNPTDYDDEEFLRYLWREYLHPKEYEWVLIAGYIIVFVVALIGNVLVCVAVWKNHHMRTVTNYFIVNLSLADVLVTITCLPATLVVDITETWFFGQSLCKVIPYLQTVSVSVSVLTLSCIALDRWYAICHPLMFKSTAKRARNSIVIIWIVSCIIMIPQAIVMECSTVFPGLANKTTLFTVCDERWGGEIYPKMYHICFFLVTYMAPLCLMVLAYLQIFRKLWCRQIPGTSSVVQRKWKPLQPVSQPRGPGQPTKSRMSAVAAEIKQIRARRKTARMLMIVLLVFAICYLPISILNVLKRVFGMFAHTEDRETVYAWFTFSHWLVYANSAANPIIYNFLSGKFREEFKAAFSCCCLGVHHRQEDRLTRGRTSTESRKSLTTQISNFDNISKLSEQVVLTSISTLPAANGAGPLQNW

Rattus norvegicus [2] = test: Somnolence activity in Wistar rat assessed as home cage activity in dark at 100 mg/kg, po over 12 hrs night period by radiotelemetric assay; type: functional, organism-based; set-up: dose 100 mg/kg
Summary of the method: (§2)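 Adult male Wistar rats carrying radiotelemetric implants; single oral dose 100 mg/kg in 100% PEG-400 given at dark (active) phase onset. EEG, EMG, home cage activity and body temperature recorded, effects integrated over following 12-h night. Crossover design, groups of 7 or 8, washout of at least 4 days; paired t-test; means ± SEM.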

Rattus norvegicus [3] = test: Somnolence activity in Wistar rat assessed as time spent in non-rapid eye movement sleep at 100 mg/kg, po over 12 hrs night period by radiotelemetric assay; type: functional, organism-based; set-up: dose 100 mg/kg; summary of the method: as §2
Rattus norvegicus [4] = test: Somnolence activity in Wistar rat assessed as time spent in rapid eye movement sleep at 100 mg/kg, po over 12 hrs night period by radiotelemetric assay; type: functional; summary of the method: as §2
Rattus norvegicus [5] = test: Somnolence activity in Wistar rat assessed as time spent in active wake at 100 mg/kg, po over 12 hrs night period by radiotelemetric assay; type: functional, organism-based; set-up: dose 100 mg/kg; summary of the method: as §2

| SMILES | pIC50 [1] | pIC50 (Orexin receptor type 2) | Activity (Rattus norvegicus [2]) | Activity (Rattus norvegicus [3]) | Activity (Rattus norvegicus [4]) | Activity (Rattus norvegicus [5]) |
| --- | --- | --- | --- | --- | --- | --- |
| CCn1nc(C)c2c1CCN(C(C(=O)NC)c1ccccc1)C2CCc1cccc(C)c1 (mixture of isomers) | 6.74 | 7.72 | – | – | – | – |
| CCn1nc(C)c2c1CCN([C@@H](C(=O)NC)c1ccccc1)[C@H]2CCc1cc(F)c(C(F)(F)F)c(F)c1 | – | – | Active | Active | 8% | – |
| CCn1nc(C)c2c1CCN([C@@H](C(=O)NC)c1ccccc1)[C@@H]2CCc1ccc(C(C)C)cc1 | 5.72 | 6.75 | – | – | – | – |
| CCn1nc(C)c2c1CCN(C(C(=O)NC)c1ccccc1)C2CCc1ccccc1F (mixture of isomers) | 6.17 | 7.66 | – | – | – | – |
| CCn1nc(C)c2c1CCN(C(C(=O)NC)c1ccccc1)C2CCc1ccccc1C (mixture of isomers) | 5.99 | 7.68 | – | – | – | – |
| CCn1nc(C)c2c1CCN([C@@H](C(=O)NC)c1ccccc1)[C@H]2CCc1ccc(C(C)C)cc1 | 6.79 | 8.05 | – | – | – | – |
| CCn1nc(C)c2c1CCN(C(C(=O)NC)c1ccccc1)C2CCc1cccc(F)c1 (mixture of isomers) | 6.40 | 8.00 | – | – | – | – |
| CCn1nc(C)c2c1CCN([C@@H](C(=O)NC)c1ccccc1)[C@H]2CCc1ccc(C)c(C)c1 | – | – | Active | Active | 15% | Active |
| CCn1nc(C)c2c1CCN([C@@H](C(=O)NC)c1ccccc1)[C@H]2COc1ccc(C)cc1 | 5.00 | 7.72 | – | – | – | – |

Now from value to molecule, other results behind:

| pIC50 [1] | pIC50 (Orexin receptor type 2) | SMILES | Activity (Rattus norvegicus [2]) | Activity (Rattus norvegicus [3]) | Activity (Rattus norvegicus [4]) | Activity (Rattus norvegicus [5]) |
| --- | --- | --- | --- | --- | --- | --- |
| 6.89 | 8.52 | CCn1nc(C)c2c1CCN([C@@H](C(=O)NC)c1ccccc1)[C@H]2CCc1ccc(C(F)(F)F)cc1 | – | – | – | – |
| 6.45 | 8.15 | CCn1nc(C)c2c1CCN(C(C(=O)NC)c1ccccc1)C2CCc1cccc(C(F)(F)F)c1 (mixture of isomers) | – | – | – | – |
| 6.11 | 7.60 | CCn1nc(C)c2c1CCN(C(C(=O)NC)c1ccccc1)C2Cc1ccc(C(F)(F)F)cc1 (mixture of isomers) | – | – | – | – |
| 5.85 | 6.76 | CCc1ccc(CC[C@@H]2c3c(C)nn(CC)c3CCN2[C@@H](C(=O)NC)c2ccccc2)cc1 | – | – | – | – |
| 7.20 | 8.52 | CCc1ccc(CC[C@H]2c3c(C)nn(CC)c3CCN2[C@@H](C(=O)NC)c2ccccc2)cc1 | – | – | – | – |
| 5.00 | 6.66 | CCn1nc(C)c2c1CCN(C(C(=O)NC)c1ccccc1)C2CCc1ccc(OC)cc1 (mixture of isomers) | – | – | – | – |
| 6.97 | 8.22 | CCn1nc(C)c2c1CCN(C(C(=O)NC)c1ccccc1)C2CCc1ccc(C)cc1 (mixture of isomers) | – | – | – | – |
| 6.00 | 7.92 | CCn1nc(C)c2c1CCN(C(C(=O)NC)c1ccccc1)C2CCc1ccc(Cl)cc1 (mixture of isomers) | – | – | – | – |
